Screens (PubChem BioAssay)
CHO parental Ca: counter-screen: ATP calcium response change in parental CHO cells; 0.63% of 330,000 active; AID 463079; inhibition, % at 5.6 µM; parental CHO-K1, ATP-induced calcium, Fluo-8 fluorescence;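 active = inhibition above that plate's mean sample inhibition plus 3 SD, cut at about 26% in these data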;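 note: 0% = ATP-challenged DMSO wells and 100% = DMSO wells without ATP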
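material = parental CHO cells | also added = ATP as calcium-mobilizing challenge | dosing = single point at 5.6 µM | detection = intracellular calcium via Fluo-8 no-wash fluorescent dye | read-out = % inhibition | benchmarks = low control ATP plus DMSO, high control DMSO only | repeats = one well per compound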
TAAR1 ag: agonists of human TAAR1; Q96RJ0; CHO RD-HGA16 TAAR1, Fluo-8 calcium fluorescence; vehicle wells 0%, saturating PEA agonist 100%; activation, % at 3 µM; 0.99% of 360,000 active;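 active = activation above the mean activation of all test compounds in the run plus 3 SD, cut at about 38% in these data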
Target sequence (Q96RJ0 whole entry, looked up): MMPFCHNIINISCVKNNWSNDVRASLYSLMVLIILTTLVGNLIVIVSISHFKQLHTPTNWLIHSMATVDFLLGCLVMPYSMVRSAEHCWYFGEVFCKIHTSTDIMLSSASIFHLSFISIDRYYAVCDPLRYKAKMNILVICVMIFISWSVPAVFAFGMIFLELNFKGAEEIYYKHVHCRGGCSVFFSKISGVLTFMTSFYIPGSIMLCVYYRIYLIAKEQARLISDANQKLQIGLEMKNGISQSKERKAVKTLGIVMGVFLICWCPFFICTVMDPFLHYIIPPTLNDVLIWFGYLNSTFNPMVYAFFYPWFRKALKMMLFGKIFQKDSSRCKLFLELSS
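Test system: RD-HGA16 (CHO) cells co-expressing Gα16 and hTAAR1 | Doses: Single dose, 3 µM | Schedule: 17-24 h seeding, 75 min 37 °C dye, 30 min RT | Evaluation: % activation from peak over basal fluorescence ratio, DMSO-to-PEA scaled | Technique: Kinetic Fluo-8 calcium fluorescence | Benchmarks: Low control DMSO, high control PEA (EC100)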
OX1R antag-1: blocks the human orexin 1 receptor. O43613. CHO/OX1R cells, Fluo-8 calcium fluorescence, orexin A. inhibition, % at 5 µM. 0.43% of 330,000 active;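 active = inhibition above its plate's threshold, mean inhibition of all tested compounds on the plate plus 3 SD, cut at about 37% in these data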;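 note: 0% = orexin A challenge wells and 100% = SB-334867-A antagonist wells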
GalR3 antagonist: blocks the human galanin receptor 3 | O60755 | HEK293 GalR3-CNG cAMP membrane potential fluorescence; galR3 body fused to GalR1 C-terminus | inhibition, % at 3 µM | 0.44% of 360,000 active | AID 651719;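 active = inhibition above the screen-wide average plus 3 SD, cut at about 13% in these data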;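 note: forskolin and galanin both at EC90 stimulate the cells; cAMP rise reported by CNG channel membrane potential dye signal; 0% = forskolin plus galanin with DMSO and 100% = forskolin alone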
OX1R antag-2: blocks the human orexin 1 receptor; O43613; OX1R-expressing cells, FRET antagonist read-out; inhibition, % at 6.6 µM; 1.8% of 330,000 active; in the data active = inhibition mostly above about 38%, no sharp cut-off; inactive = mostly below about 40%;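 note: 0% = agonist challenge alone and 100% = reference antagonist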
TAAR1 antagonist: human TAAR1 antagonism | CHO RD-HGA16 TAAR1, Fluo-8 calcium fluorescence, antagonist | Q96RJ0 | 1.5% of 360,000 active | inhibition, % at 3 µM;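 active = inhibition above a per-plate cutoff, the mean inhibition of test compounds on that plate plus 3 SD, cut at about 49% in these data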;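 note: 0% = DMSO plus EC80 beta-PEA response and 100% = DMSO alone without agonist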
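Test system – hTAAR1-expressing CHO RD-HGA16 cells, Gα16-coupled · Reagent – β-PEA at EC80 concentration, post-compound challenge · Compound dosing – 3 µM, single point · Timing – 140 s kinetic read after compound, 140 s after agonist · Detection – Fluo-8 intracellular calcium dye fluorescence, real-time kinetic reads · Control set – DMSO and EC80 PEA controls · Repeats – n of 1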
TAAR1 ag confirm: confirmation of human TAAR1 agonists. shares compounds with TAAR1 ag. CHO RD-HGA16 TAAR1, Fluo-8 calcium fluorescence; scaled: DMSO 0%, maximal phenethylamine 100%. activation, % at 3 µM. 82% of 2,400 active. AID 651783;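 active = activation above a cutoff set at the run's mean compound activation plus 3 SD, cut at about 39% in these data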
Ga16 nonsel ag: counter-screen for TAAR1 agonists: nonselective agonists in parental cells; AID 651787; 50% of 2,400 active; shares compounds with TAAR1 ag; activation, % at 3 µM; CHO-Ga16 parental, Fluo-8 calcium fluorescence; normalized to maximal ATP response, DMSO zero;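 active = activation above the run cutoff, the mean activation over all tested wells plus 3 SD, cut at about 12% in these data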;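 note: 0% = DMSO wells and 100% = maximal ATP response on the peak over basal ratio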
TAAR1 desensitize: TAAR1 response desensitization, agonist counter-screen; shares compounds with TAAR1 ag; AID 651951; CHO RD-HGA16 hTAAR1, Fluo-8 calcium, beta-PEA response inhibition; 46% of 2,400 active; inhibition, % at 3 µM;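 active = inhibition above the run cutoff, the mean inhibition of all test compounds plus 3 SD, cut at about 49% in these data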;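 note: beta-PEA stimulus applied at its EC80; loss of beta-PEA calcium signal after compound pretreatment read as receptor desensitization; 0% = DMSO with beta-PEA at EC80 and 100% = DMSO alone without agonist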
Ga16 antag count: counter-screen for TAAR1 agonists: nonselective Ga16 antagonists | CHO-Ga16 ATP-induced calcium, Fluo-8 fluorescence | 39% of 2,400 active | shares compounds with TAAR1 ag | inhibition, % at 3 µM | AID 651952;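 active = inhibition above the plate's mean compound inhibition plus 3 SD, computed per plate, cut at about 22% in these data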;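 note: 0% = EC80 ATP with DMSO and 100% = DMSO wells without ATP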
An asterisk follows results filed as active; . = not tested or not shown. Compounds with a hit are over-represented: about 4.2% of the library has one in this group of screens.

SMILES	CHO parental Ca	TAAR1 ag	OX1R antag-1	GalR3 antagonist	OX1R antag-2	TAAR1 antagonist	TAAR1 ag confirm	Ga16 nonsel ag	TAAR1 desensitize	Ga16 antag count
COc1ccc(CC(N)c2csc(NC(=O)Nc3cccc(C(F)(F)F)c3)n2)cc1 (stereo not drawn)	.	84.5*	.	-8.4	.	64.9*	79.6*	42.4*	65.3*	54.5*
COC(=O)CCCCC1SCC2NC(=O)NC21 (stereo not drawn)	7.3	12.2	-4.0	-3.9	20.0	11.8	.	.	.	.
CC(CNC(=O)[C@@H](Cc1ccccc1)NC(=O)[C@H]1O[C@@H](n2cnc3c(=O)[nH]c(N)nc32)[C@H](O)[C@@H]1O)c1ccccc1 (stereo partly drawn)	.	.	.	-4.3	.	.	.	0.8	.	2.4
Cc1ccnc(NC(=O)c2ccccc2[N+](=O)[O-])c1	-18.8	4.2	-8.8	-2.8	16.5	-1.8	.	.	.	.
c1ccc(OCCCn2nnc(-c3ccncc3)n2)cc1	-6.9	3.2	-7.4	-7.0	16.5	-11.9	.	.	.	.
COc1ccc(C(=O)CCN2CCC(C)CC2)cc1	-7.2	3.8	-1.2	-13.2	-4.1	-23.0	.	.	.	.
COc1ccc(C(=O)NC(=S)NNC(=O)c2ccccc2C)cc1	11.2	169.6*	12.8	-3.1	-1.9	92.3*	143.0*	104.6*	97.9*	74.8*
NC(Cc1ccc(C(F)(F)F)cc1)c1csc(NC(=O)Nc2ccccc2)n1 (stereo not drawn)	.	50.4*	.	-7.9	.	37.0	60.9*	39.7*	62.6*	53.1*
COc1ccc(-n2nc3c(N4CCC(C(=O)NCC(C)c5ccccc5)CC4)nnc(C)c3c2C)cc1 (stereo not drawn)	-19.0	59.3*	-39.9	-12.9	13.4	3.5	56.4*	1.1	25.6	-0.5
c1csc(-c2nc(N3CCCCC3)no2)c1	-6.4	7.9	-14.4	-8.3	1.6	5.5	.	.	.	.
CC1Nc2ncnc(N3CCc4ccccc4C3)c2N(Cc2ccc(Br)cc2)C1=O (stereo not drawn)	-19.9	83.0*	-23.1	0.2	19.4	32.3	32.8	2.0	4.4	13.4
O=c1c(O)c(-c2cccs2)oc2ccc(Cl)cc12	70.5*	291.8*	91.6*	-7.9	22.5	110.0*	151.8*	151.5*	89.0*	84.7*
Cc1ccc(NS(=O)(=O)c2cccc(C(=O)NC3CCN(Cc4ccccc4)CC3)c2)cc1	.	19.0	.	-6.9	.	-8.5	.	.	.	.
Cc1nc2ccc(-c3nc4ccc(N)cc4[nH]3)cc2[nH]1	-6.9	5.6	-13.8	-4.5	12.2	-5.0	.	.	.	.
Cc1noc(NC(=O)c2c(-c3c(Cl)cccc3Cl)noc2C)c1[N+](=O)[O-]	-9.7	2.2	-2.5	-0.2	7.0	-2.8	.	.	.	.
COc1ccc(Br)cc1CSC(=N)N	-9.3	46.0*	-14.1	-5.1	16.2	15.9	70.7*	4.4	42.2	9.4
CSc1nc(N)c(NC(=O)c2ccc(Br)o2)c(=O)[nH]1	-11.5	0.9	-2.9	-2.4	27.3	-11.2	.	.	.	.
O=C(Cc1ccc(-c2ccccc2)cc1)NC1CCCC1	-4.4	59.0*	-8.8	-2.0	32.5	-3.8	14.0	7.1	1.9	12.8
CCCn1c(SCCC(=O)O)nc2ccccc21	0.0	1.6	-9.7	-2.1	24.0	-9.3	.	.	.	.
CC1C/C(=C/c2cccn2C)C(=O)/C(=C/c2cccn2C)C1 (stereo not drawn)	82.7*	66.6*	110.9*	-1.8	0.3	75.5*	39.6*	45.4*	50.5*	64.7*
Cc1cc(C)c(OCCCCNCc2ccccc2)c(Cl)c1	-7.3	48.0*	-7.8	-7.0	2.0	-8.2	48.0*	21.7*	23.1	23.9*
